Laboratory results taken from publication PMC10896134 (Pharmaceutical Biology, 2024).

Columns and labels:
Test in all cases: Antiproliferation assay
Assay type in all cases: cell-based
L02 = settings: Homo sapiens, L02, 24 h, read-out: IC50 = mean ± SD, L02
Summary of the method: (§1)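 Cell lines were grown at 37 °C under 5% CO2 in their own media: A549 in DMEM/F12, H446 in RPMI 1640, and HeLa, MCF-7, L02 and BEAS-2B in high-glucose DMEM with L-glutamine, with 10% FBS and penicillin/streptomycin. Cells were seeded in 96-well plates and exposed to test compounds or reference agents at 37 °C for 24 h. CCK-8 was added for 2 h and absorbance read at 450 nm.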

Hela = settings: Homo sapiens, 24 h, read-out: IC50 = mean ± SD, Hela
Summary of the method: as §1

A549 = settings: Homo sapiens, A549, 24 h, read-out: IC50 = mean ± SD, A549
Summary of the method: as §1

BEAS-2B = settings: Homo sapiens, 24 h, read-out: IC50 = mean ± SD, BEAS-2B
Summary of the method: as §1

H446 = settings: Homo sapiens, NCI-H446, 24 h, read-out: IC50 = mean ± SD, H446
Summary of the method: as §1

MCF-7 = settings: Homo sapiens, MCF7, 24 h, read-out: IC50 = mean ± SD, MCF-7
Summary of the method: as §1

SMILES | IC50 (Hela) [µM] | IC50 (A549) [µM] | IC50 (H446) [µM] | IC50 (MCF-7) [µM] | IC50 (L02) [µM] | IC50 (BEAS-2B) [µM]
CCCc1ccc(S(=O)(=O)Nc2ccc(CCCC(=O)O[C@H]3c4cc5c(cc4[C@@H](c4cc(OC)c(OC)c(OC)c4)[C@H]4C(=O)OC[C@@H]43)OCO5)cc2)cc1 [Compound E3, (5R,5aR,8aR,9R)-8-oxo-9-(3,4,5-trimethoxyphenyl)-5,5a,6,8,8a,9-hexahydrofuro [3′,4′:6,7]naphtho[2,3-d][1,3]dioxol-5-yl4-(4-((4-propylphenyl)sulfonamido)phenyl)butanoate] | 39.2 ± 0.56 | 17.8 ± 1.11 | 11 ± 0.47 | 18.7 ± 0.95 | > 100 | 73.6 ± 1.35
COc1cc([C@@H]2c3cc4c(cc3[C@H](OC(=O)CCCc3ccc(NS(=O)(=O)c5cccc(F)c5)cc3)[C@H]3COC(=O)[C@H]23)OCO4)cc(OC)c1OC [Compound E6, (5R,5aR,8aR,9R)-8-oxo-9-(3,4,5-trimethoxyphenyl)-5,5a,6,8,8a,9-hexahydrofuro [3′,4′:6,7]naphtho[2,3-d][1,3]dioxol-5-yl4-(4-((3-fluorophenyl)sulfonamido)phenyl)butanoate] | 12.7 ± 0.69 | 1.08 ± 0.32 | 6.07 ± 0.25 | 25.9 ± 1.34 | > 100 | 94.3 ± 2.66
COc1cc([C@@H]2c3cc4c(cc3[C@H](OC(=O)CCCc3ccc(NS(=O)(=O)c5ccc(C(F)(F)F)cc5)cc3)[C@H]3COC(=O)[C@H]23)OCO4)cc(OC)c1OC [Compound E8, (5R,5aR,8aR,9R)-8-oxo-9-(3,4,5-trimethoxyphenyl)-5,5a,6,8,8a,9-hexahydrofuro [3′,4′:6,7]naphtho[2,3-d][1,3]dioxol-5-yl4-(4-((4-(trifluoromethyl)phenyl)sulfonamido)phenyl)butanoate] | 51.8 ± 1.27 | 19.5 ± 1.09 | 29.18 ± 0.29 | 21.2 ± 0.52 | > 100 | > 100
COc1cc([C@@H]2c3cc4c(cc3[C@H](OC(=O)CCCc3ccc(NS(=O)(=O)c5ccc(F)cc5F)cc3)[C@H]3COC(=O)[C@H]23)OCO4)cc(OC)c1OC [Compound E9, (5R,5aR,8aR,9R)-8-oxo-9-(3,4,5-trimethoxyphenyl)-5,5a,6,8,8a,9-hexahydrofuro [3′,4′:6,7]naphtho[2,3-d][1,3]dioxol-5-yl4-(4-((2,4-difluorophenyl)sulfonamido)phenyl)butanoate] | 62 ± 1.58 | 0.55 ± 0.17 | 9.27 ± 0.74 | 4.97 ± 0.53 | > 100 | 99.3 ± 3.53
COc1cc([C@@H]2c3cc4c(cc3[C@H](OC(=O)CCCc3ccc(NS(=O)(=O)c5c(F)cccc5F)cc3)[C@H]3COC(=O)[C@H]23)OCO4)cc(OC)c1OC [Compound E10, (5R,5aR,8aR,9R)-8-oxo-9-(3,4,5-trimethoxyphenyl)-5,5a,6,8,8a,9-hexahydrofuro [3′,4′:6,7]naphtho[2,3-d][1,3]dioxol-5-yl4-(4-((2,6-difluorophenyl)sulfonamido)phenyl)butanoate] | 27.5 ± 2.54 | 0.95 ± 0.22 | 7.28 ± 0.96 | 8.4 ± 0.79 | > 100 | > 100
COc1cc([C@@H]2c3cc4c(cc3[C@H](OC(=O)CCCc3ccc(NS(=O)(=O)c5ccccc5[N+](=O)[O-])cc3)[C@H]3COC(=O)[C@H]23)OCO4)cc(OC)c1OC [Compound E11, (5R,5aR,8aR,9R)-8-oxo-9-(3,4,5-trimethoxyphenyl)-5,5a,6,8,8a,9-hexahydrofuro [3′,4′:6,7]naphtho[2,3-d][1,3]dioxol-5-yl4-(4-((2-nitrophenyl)sulfonamido)phenyl)butanoate] | 46.7 ± 2.04 | 27.8 ± 1.51 | 10.5 ± 2.08 | 8.07 ± 0.63 | > 100 | > 100
COc1cc([C@@H]2c3cc4c(cc3[C@H](OC(=O)CCCc3ccc(NS(=O)(=O)c5ccc([N+](=O)[O-])cc5)cc3)[C@H]3COC(=O)[C@H]23)OCO4)cc(OC)c1OC [Compound E14, (5R,5aR,8aR,9R)-8-oxo-9-(3,4,5-trimethoxyphenyl)-5,5a,6,8,8a,9-hexahydrofuro [3′,4′:6,7]naphtho[2,3-d][1,3]dioxol-5-yl4-(4-((4-nitrophenyl)sulfonamido)phenyl)butanoate] | 26.8 ± 0.63 | 11 ± 2.51 | 29.4 ± 2.54 | 59.9 ± 1.71 | > 100 | > 100

Continued, in another order:

IC50 (Hela) [µM] | IC50 (A549) [µM] | IC50 (H446) [µM] | IC50 (MCF-7) [µM] | SMILES | IC50 (L02) [µM] | IC50 (BEAS-2B) [µM]
> 100 | 2.73 ± 0.36 | 22.9 ± 1.33 | 25 ± 1.11 | COc1cc([C@@H]2c3cc4c(cc3[C@H](OC(=O)CCCc3ccc(NS(=O)(=O)c5ccccc5)cc3)[C@H]3COC(=O)[C@H]23)OCO4)cc(OC)c1OC [Compound E1, (5R,5aR,8aR,9R)-8-oxo-9-(3,4,5-trimethoxyphenyl)-5,5a,6,8,8a,9-hexahydrofuro [3′,4′:6,7]naphtho[2,3-d][1,3]dioxol-5-yl 4-(4-(phenylsulfonamido)phenyl)butanoate] | > 100 | 83.6 ± 1.85
18.4 ± 0.22 | 2.57 ± 0.98 | 17.4 ± 0.95 | 70.91 ± 0.47 | COc1cc([C@@H]2c3cc4c(cc3[C@H](OC(=O)CCCc3ccc(NS(=O)(=O)c5ccc(Br)cc5)cc3)[C@H]3COC(=O)[C@H]23)OCO4)cc(OC)c1OC [Compound E4, (5R,5aR,8aR,9R)-8-oxo-9-(3,4,5-trimethoxyphenyl)-5,5a,6,8,8a,9-hexahydrofuro [3′,4′:6,7]naphtho[2,3-d][1,3]dioxol-5-yl4-(4-((4-bromophenyl)sulfonamido)phenyl)butanoate] | > 100 | > 100
13.6 ± 0.71 | 20.2 ± 0.79 | > 100 | 18.9 ± 0.81 | COc1cc([C@@H]2c3cc4c(cc3[C@H](OC(=O)CCCc3ccc(NS(=O)(=O)c5ccccc5F)cc3)[C@H]3COC(=O)[C@H]23)OCO4)cc(OC)c1OC [Compound E7, (5R,5aR,8aR,9R)-8-oxo-9-(3,4,5-trimethoxyphenyl)-5,5a,6,8,8a,9-hexahydrofuro [3′,4′:6,7]naphtho[2,3-d][1,3]dioxol-5-yl4-(4-((2-fluorophenyl)sulfonamido)phenyl)butanoate] | > 100 | > 100
36.1 ± 1.49 | 27 ± 1.33 | 27.2 ± 2.06 | 36.8 ± 0.56 | COc1cc([C@@H]2c3cc4c(cc3[C@H](OC(=O)CCCc3ccc(NS(=O)(=O)c5ccc(C)cc5)cc3)[C@H]3COC(=O)[C@H]23)OCO4)cc(OC)c1OC [Compound E12, (5R,5aR,8aR,9R)-8-oxo-9-(3,4,5-trimethoxyphenyl)-5,5a,6,8,8a,9-hexahydrofuro [3′,4′:6,7]naphtho[2,3-d][1,3]dioxol-5-yl4-(4-((4-methylphenyl)sulfonamido)phenyl)butanoate] | > 100 | 79.3 ± 1.07
51.3 ± 1.15 | 4.94 ± 0.42 | 9.92 ± 0.92 | 42 ± 1.35 | COc1cc([C@@H]2c3cc4c(cc3[C@H](OC(=O)CCCc3ccc(NS(=O)(=O)c5cccc([N+](=O)[O-])c5)cc3)[C@H]3COC(=O)[C@H]23)OCO4)cc(OC)c1OC [Compound E13, (5R,5aR,8aR,9R)-8-oxo-9-(3,4,5-trimethoxyphenyl)-5,5a,6,8,8a,9-hexahydrofuro [3′,4′:6,7]naphtho[2,3-d][1,3]dioxol-5-yl4-(4-((3-nitrophenyl)sulfonamido)phenyl)butanoate] | 48.1 ± 1.09 | > 100
